According to ChEMBL document CHEMBL1268829, “Design, synthesis and activity of benzothiazole-based inhibitors of NO production in LPS-activated macrophages” (Bioorg Med Chem Lett, 2010):
The source made the active and inactive calls. The calls are words filed in the database; no cut-off is given here.

Legend:
[1] = test system: RAW264.7; assay: Inhibition of LPS-induced nitric oxide production in mouse RAW264.7 cells at 20 uM after 20 hrs by Griess method; format: functional; settings: RAW264.7, 20 h
Method in brief: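 Cells plated at 1 × 10⁵ cells/mL in 10% FBS-DMEM for 24 h, then given 1% FBS medium with compound at 20 μM plus LPS (1 μg/mL) for 20 h. Supernatant nitrite read by Griess reagent at 570 nm against a sodium nitrite standard. Percent inhibition relative to LPS control, n = 3.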

[2] = test system: RAW264.7; assay: Inhibition of LPS-induced nitric oxide production in mouse RAW264.7 cells after 20 hrs by Griess method; format: functional, cell-based; settings: RAW264.7, 20 h
Method in brief: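 Cells plated at 1 × 10⁵ cells/mL in 10% FBS-DMEM for 24 h, then switched to 1% FBS medium. Incubated 20 h with LPS (1 μg/mL) with or without compound. Supernatant nitrite read with Griess reagent, 10 min at room temperature, absorbance 570 nm, against a sodium nitrite standard. IC₅₀ from dose–response curve.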

[3] = test system: RAW264.7; assay: Inhibition of LPS-induced iNOS expression in mouse RAW264.7 cells at 20 uM treated for 20 hrs during LPS activation by Western blot; format: functional, cell-based
Method in brief: (§1)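 RAW 264.7 cells given compound (20 μM) during 20 h LPS (1 μg/mL) activation, then washed and lysed. 20 μg lysate protein run on 8% SDS-PAGE and blotted to PVDF. Probed for iNOS, COX-2 and actin, with ECL detection.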

[4] = test system: RAW264.7; assay: Inhibition of I-kappaB-alpha degradation in LPS-induced mouse RAW264.7 cells at 20 uM pretreated for 30 mins before LPS challenge for 30 mins by Western blotting; format: cell-based
Method in brief: (§2)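 Cells pretreated 30 min with compound at 20 μM, then LPS (1 μg/mL) for 30 min. Cytoplasmic IκB-α and nuclear p65 measured by Western blot. Levels normalized to PARP.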

[5] = test system: RAW264.7; assay: Inhibition of LPS-induced iNOS mRNA expression in mouse RAW264.7 cells at 20 uM pretreated for 6 hrs before LPS challenge by RT-PCR; format: functional, cell-based
[6] = test system: RAW264.7; assay: Inhibition of LPS-induced COX2 mRNA expression in mouse RAW264.7 cells at 20 uM pretreated for 6 hrs before LPS challenge by RT-PCR; format: functional, cell-based
[7] = test system: RAW264.7; assay: Inhibition of LPS-induced COX2 mRNA expression in mouse RAW264.7 cells at 20 uM treated after LPS challenge by RT-PCR; format: functional, cell-based
Method in brief: (§3)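 Cells at 1.8 × 10⁶ per 60 mm dish stimulated 6 h with LPS (1 μg/mL) with or without compound (20 μM). Total RNA taken for RT-PCR of iNOS, COX-2 and β-actin: 25 cycles of 94 °C, 55 °C and 72 °C, 30 s each. Products resolved on 2% agarose.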

[8] = test system: RAW264.7; assay: Inhibition of sNFkappaB nuclear translocation in LPS-induced mouse RAW264.7 cells at 20 uM pretreated for 30 mins before LPS challenge for 30 mins by Western blotting; format: cell-based; method in brief: as §2
[9] = test system: RAW264.7; assay: Inhibition of LPS-induced COX2 expression in mouse RAW264.7 cells at 20 uM treated for 20 hrs during LPS activation by Western blot; format: functional, cell-based; method in brief: as §1
[10] = test system: RAW264.7; assay: Inhibition of LPS-induced iNOS mRNA expression in mouse RAW264.7 cells at 20 uM treated after LPS challenge by RT-PCR; format: functional, cell-based; method in brief: as §3

Row | IC50 [2] | Compound | inhibition at 20 µM [1] | also measured
1 | 72.3 µM | O=C(Cc1ccc2c(c1)OCO2)Nc1ccccc1COc1cccc2scnc12 | 32.5% | 
2 | 17.2 µM | c1ccc(CNc2ccccc2COc2cccc3scnc23)cc1 | 55.8% | inhibition [3]: Active; inhibition [4]: Active; inhibition [5]: Active; inhibition [6]: Active; inhibition [7]: inactive; inhibition [8]: Active; inhibition [9]: Active; inhibition [10]: inactive
3 |  | COc1cccc2scnc12 | 18.6% | 
4 |  | Cc1ccc(COc2cccc3sc(N)nc23)cc1 | 14.4% | 
5 |  | COc1ccc(CCC(=O)Nc2ccccc2COc2cccc3scnc23)cc1OC | 11.6% | 
6 | 20.9 µM | COc1ccc(/C=C/C(=O)N(Cc2ccccc2)c2ccccc2COc2cccc3scnc23)cc1OC | 39.8% | inhibition [3]: Active; inhibition [4]: Active; inhibition [5]: Active; inhibition [6]: Active; inhibition [7]: inactive; inhibition [8]: Active; inhibition [9]: Active; inhibition [10]: inactive
7 | 21.2 µM | O=C(Cc1ccc2c(c1)OCO2)N(Cc1ccccc1)c1ccccc1COc1cccc2scnc12 | 54.9% | 
8 |  | Oc1cccc2scnc12 | 8.6% | 
9 |  | Nc1ccccc1COc1cccc2scnc12 | 15.2% | 
10 | 4.2 µM | COc1ccc2[nH]cc(CC(=O)Nc3cccc(COc4cccc5scnc45)c3)c2c1 | 75.9% | inhibition [3]: Active; inhibition [4]: Active; inhibition [5]: Active; inhibition [6]: Active; inhibition [7]: inactive; inhibition [8]: Active; inhibition [9]: Active; inhibition [10]: inactive
11 | 23.6 µM | O=C(Cc1ccc2c(c1)OCO2)Nc1cccc(COc2cccc3scnc23)c1 | 58.9% | 
12 |  | COc1ccc2[nH]cc(CC(=O)Nc3ccccc3COc3cccc4scnc34)c2c1 | 36.4% | 
13 |  | CS(=O)(=O)Nc1ccccc1COc1cccc2scnc12 | 0.4% | 
14 |  | Nc1cccc(COc2cccc3scnc23)c1 | 32.9% | 
15 |  | Nc1nc2c(O)cccc2s1 | 11.4% | 
16 |  | c1ccc(COc2cccc3scnc23)cc1 | 12.3% | 
17 |  | CC(=O)Nc1ccccc1COc1cccc2scnc12 | 3.7% | 
18 |  | COc1ccc(/C=C/C(=O)Nc2ccccc2COc2cccc3scnc23)cc1OC | 44.7% | 
19 |  | Cc1ccc(COc2cccc3scnc23)cc1 | 10.4% | 
